These results are taken from ChEMBL document CHEMBL1148287, “Design of potent, selective, and orally bioavailable inhibitors of cysteine protease cathepsin k” (J Med Chem, 2004).

Data set [1] is described as follows: Selectivity as ratio between IC50 against Cathepsin B and IC50 against Cathepsin K. The method in brief:
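Human liver cathepsin B and recombinant human cathepsin K were each run with Cbz-Phe-Arg-AMC at 10 μM final (Km 400 and 70 μM). Both used pH 5.5 acetate/DTT/NaCl buffer, 10% DMSO, 30 °C and a 2.3 h fluorescence progress-curve read (ex 360/em 440). IC50s were fitted from rate vs [I], and the ratio of the two IC50s was taken.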

For data set [2], the target named is T1, Cathepsin K (Homo sapiens, UniProt P43235).
T1 sequence (P43235 whole entry): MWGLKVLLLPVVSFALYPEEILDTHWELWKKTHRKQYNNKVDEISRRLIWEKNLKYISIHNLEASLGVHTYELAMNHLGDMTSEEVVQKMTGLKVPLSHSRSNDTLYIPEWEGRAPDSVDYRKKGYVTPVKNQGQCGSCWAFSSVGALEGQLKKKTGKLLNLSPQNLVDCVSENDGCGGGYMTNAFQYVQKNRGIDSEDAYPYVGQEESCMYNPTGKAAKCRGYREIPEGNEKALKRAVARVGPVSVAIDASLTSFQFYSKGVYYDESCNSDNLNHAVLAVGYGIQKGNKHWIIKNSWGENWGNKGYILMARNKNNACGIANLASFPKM
Put plainly: Concentration required to inhibit 50% of cysteine protease cathepsin K of human. The method in brief:
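Reactions were started by adding inhibitor plus substrate to enzyme. AMC fluorescence (ex 360/em 440) progress curves were followed over 2.3 h at varied inhibitor concentrations. IC50 was fitted as rate = Vmax/(1+[I]/IC50).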

Data set [3] is described as follows: Maximum time required to achieve Cmax was determined in rat. Type of data set: ADME, organism-based. Conditions: in vivo. The procedure, abridged:
(§1)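 Rats were dosed iv into the femoral vein at 5 mg/kg or orally at 10 mg/kg, from a solution in 15% solutol/citrate buffer/0.1% ascorbic acid, pH 3.5. Blood was drawn from a jugular cannula before dosing and at 0.03–24 h, then clotted to serum. Samples were acetonitrile-precipitated with internal standard and analysed by LC-MS/MS (MRM). Parameters came from noncompartmental analysis.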

Data set [4] is described as follows: Percent instability was measured by Rat S9 liver […] metabolism assay, in vitro. Format: ADME, Liver S9 fraction. Conditions: read-out: Activity. The procedure, abridged: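 Rat S9 liver metabolism, read as % metabolized after 1 h incubation at 37 °C, run in duplicate.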
Data set [5] in a line: Bioavailability in rat. Type of data set: ADME, organism-based. Conditions: in vivo. The method in brief: as §1
The target in data set [6] is Cathepsin (H and K) (Homo sapiens) (UniProt P09668+P43235). Put plainly: Selectivity for Cathepsins H and K, ratio of IC50. Type of data set: protein assay. The method in brief:
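Human liver cathepsin H was run with L-Arg-β-naphthalamide at 50 μM final (Km 195 μM), read at ex 340/em 420. Human cathepsin K used Cbz-Phe-Arg-AMC at 10 μM, read at ex 360/em 440. Both were at pH 5.5 with DTT/NaCl and 10% DMSO at 30 °C, with 2.3 h progress curves. IC50s were fitted from rate vs [I] and ratioed.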

Data set [7] can be described thus: Peak plasma concentration in rat. Format: ADME, organism-based. The method in brief: as §1
The nature of data set [8]: Selectivity as ratio between IC50 against Cathepsin L and IC50 against Cathepsin K. The method in brief:
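Both assays used pH 5.5 acetate/DTT/NaCl, 10% DMSO, 30 °C and AMC fluorescence progress curves over 2.3 h. IC50s were fitted from rate vs [I] and taken as a ratio.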

Data set [9] is described as follows: Selectivity ratio between IC50 against Cathepsin S and IC50 against Cathepsin K. The procedure, abridged: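 Recombinant human cathepsin S was run with Cbz-Val-Val-Arg-AMC at 10 μM final (Km >100 μM); human cathepsin K used Cbz-Phe-Arg-AMC at 10 μM. Both were in pH 5.5 sodium acetate with 10 mM DTT, 120 mM NaCl and 10% DMSO at 30 °C, with AMC fluorescence progress curves over 2.3 h. The ratio was taken from the fitted IC50s.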

Data set [10] addresses T2, Cathepsin K (Rattus norvegicus, UniProt O35186).
T2 sequence (O35186 whole entry): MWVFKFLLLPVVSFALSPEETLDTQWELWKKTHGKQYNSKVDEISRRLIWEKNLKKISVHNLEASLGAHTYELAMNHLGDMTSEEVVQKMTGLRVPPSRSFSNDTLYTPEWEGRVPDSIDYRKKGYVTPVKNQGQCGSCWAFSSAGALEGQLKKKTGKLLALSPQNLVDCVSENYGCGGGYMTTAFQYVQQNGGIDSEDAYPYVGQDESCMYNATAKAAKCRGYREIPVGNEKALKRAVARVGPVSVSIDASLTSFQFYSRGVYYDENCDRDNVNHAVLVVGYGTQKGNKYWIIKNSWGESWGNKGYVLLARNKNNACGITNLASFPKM
Put plainly: Inhibition of cysteine protease cathepsin K of rat.

Data set [11] in a line: Area Under plasma concentration time curve in rat upon peroral administration. Format: ADME, organism-based. The settings on record: po. The method in brief:
as §1

The species entered for another data set is Homo sapiens. Put plainly: Selectivity as ratio between IC50 against Cathepsin V and IC50 against Cathepsin K. The method in brief: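 Conditions were pH 5.5 acetate buffer with 10 mM DTT, 120 mM NaCl and 10% DMSO at 30 °C, with fluorescence progress curves over 2.3 h. The IC50 fits gave the ratio.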
A short description of data set [12]: Half-life in rat. Format: ADME, organism-based. Conditions: in vivo. The procedure, abridged: as §1
The next data set is filed under the species Rattus norvegicus. Put plainly: Volume of distribution in steady state was determined in rat. Format: ADME, organism-based. The settings on record: in vivo. The procedure, abridged: as §1
Data set [13] in a line: Compound was tested for its cell permeability in the Madin-Darby canine kidney cell monolayer transport assay. Type of data set: ADME, Canis lupus familiaris. Conditions: dog, MDCK; read-out: Activity.

As a reminder, the IC50 is the midpoint of a concentration-inhibition curve. What is called Tmax is the time at which the peak concentration occurs. The bioavailability is the share of a dose that reaches the circulation, judged against a reference dose that is usually intravenous. A lower bioavailability goes with poor availability. The term Cmax denotes the maximum level reached in the sampled fluid or tissue. Usually AUC stands for concentration integrated over time. Lower therefore signals low exposure. Usually half-life stands for how long it takes for the measured level to halve. A lower half-life goes with rapid decline. A word on the Vss: it is a proportionality between amount in the body and measured concentration, not a real space. Read a low Vss as confinement near the circulation.

Cathepsin (H and K) (Homo sapiens), sequence (P09668 whole entry, looked up, one chain of several): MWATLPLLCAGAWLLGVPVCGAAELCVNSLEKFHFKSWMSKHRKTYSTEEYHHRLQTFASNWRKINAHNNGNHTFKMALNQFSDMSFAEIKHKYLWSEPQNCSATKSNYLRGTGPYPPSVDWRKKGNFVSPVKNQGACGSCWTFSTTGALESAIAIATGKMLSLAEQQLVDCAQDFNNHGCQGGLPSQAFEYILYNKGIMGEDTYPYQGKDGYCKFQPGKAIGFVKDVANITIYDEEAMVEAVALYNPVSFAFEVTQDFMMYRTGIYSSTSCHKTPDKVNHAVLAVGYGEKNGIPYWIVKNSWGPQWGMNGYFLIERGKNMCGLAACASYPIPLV

Turning to `CCCC[C@H](NC(=O)OC(C(C)C)C(C)C)C(=O)C(=O)Nc1cc[nH]n1`, the Ratio was determined as 670 in data set [1]; 30 in data set [6]; 40 in data set [8]; 3 in [9]; 21 in the data set listed under Homo sapiens. The IC50 against Cathepsin K [2] came out at 0.77 nM; against Cathepsin K [10], 13 nM. For the same molecule, the Tmax in data set [3] is 0.25 h. Moreover, in data set [4], the metabolised came out at 77%. Moreover, the bioavailability in data set [5] was 41%. This molecule also displayed a Cmax in data set [7] of 370 ng/mL. In [11], the area under the curve (AUC) turned out to be 1100 ng·h/mL. Further, in data set [12], the half-life is 11.7 h. The molecule further came in with a Vss in the data set listed under Rattus norvegicus of 15 L/kg. Also, the Papp in [13] was determined as 48 ×10⁻⁶ cm/s.
Regarding `CCCC[C@H](NC(=O)OC(C(C)C)C(C)C)C(=O)C(=O)Nc1ccnn1CC(C)C`, the Ratio was more than 320 in data set [1]; more than 320 in data set [6]; 260 in data set [8]; 59 in data set [9]; 120 in the data set listed under Homo sapiens. Besides, the results for the concentration for half-maximal inhibition (IC50) against Cathepsin K [2] and against Cathepsin K [10] were 39 nM and 2700 nM, respectively.
With `CCCC[C@H](NC(=O)OC(C(C)C)C(C)C)C(=O)C(=O)Nc1nncs1`, the half-inhibitory concentration (IC50) against Cathepsin K [2] came out at 83 nM. In addition, in [3], the Tmax was 0.633 h. Besides, the metabolised in data set [4] came to 96%. Besides, in data set [5], the bioavailability was 15%. This molecule registered a Cmax in [7] of 690 ng/mL. Besides, the AUC in data set [11] came out at 920 ng·h/mL. In addition, the half-life in [12] was 2.83 h.
Consider `CCCC[C@H](NC(=O)OC(C(C)C)C(C)C)C(=O)C(=O)Nc1ccnn1-c1ccccn1`, for which the Ratio in data set [1] is more than 200; in data set [8] it was 40; in [9], 8.3; in the data set filed under Homo sapiens, 19. For the same molecule, the 50% inhibitory concentration (IC50) amounted to 62 nM against Cathepsin K [2] and 1200 nM against Cathepsin K [10].
As to `CCCC[C@H](NC(=O)OC(C(C)C)C(C)C)C(=O)C(=O)Nc1ccnn1C`, the Ratio in data set [1] was more than 400; in [6] it was more than 400; in data set [8], 250; in data set [9], 91; in the data set listed under Homo sapiens, 50. The 50% inhibitory concentration (IC50) on Cathepsin K [2] was found to be 32 nM; against Cathepsin K [10] it was 1700 nM. Further, the time of peak concentration (Tmax) in [3] is 0.633 h. Moreover, the metabolised in [4] came out at 99%. In data set [5], this molecule yielded a bioavailability of 28%. This molecule also came in with a maximum concentration (Cmax) in data set [7] of 970 ng/mL. In [11], this molecule had an AUC of 1800 ng·h/mL. The half-life in [12] was found to be 4 h. Also, the Papp in data set [13] came out at 49 ×10⁻⁶ cm/s.
Take `CCCC[C@H](NC(=O)OC(C(C)C)C(C)C)C(=O)C(=O)Nc1ccnn1C1CCC1`: the Ratio in data set [1] was more than 830; in data set [6], more than 830; in [8], 290; in [9] it was 130; in the data set listed under Homo sapiens it was 140. Further, the half-maximal inhibitory concentration (IC50) against Cathepsin K [2] was 15 nM; on Cathepsin K [10], 1100 nM.
Take `CCCC[C@H](NC(=O)OC(C(C)C)C(C)C)C(=O)C(=O)Nc1cc(-c2ccccc2)[nH]n1`: the Ratio worked out at 520 in data set [1]; 18 in [6]; 25 in [8]; 7 in data set [9]; 20 in the data set filed under Homo sapiens.
At Cathepsin K [2], `CCCC[C@H](NC(=O)OC(C(C)C)C(C)C)C(=O)C(=O)Nc1ccccn1` came in with a concentration for half-maximal inhibition (IC50) of 32 nM. In addition, in [3], the Tmax was 0.25 h. Also, the metabolised in data set [4] was 63%. The molecule also registered a bioavailability in [5] of 58%. The molecule further registered a Cmax in [7] of 1400 ng/mL. In data set [11], this molecule came in with an area under the curve (AUC) of 2700 ng·h/mL. For the same molecule, the half-life in data set [12] worked out at 2.17 h. Moreover, the Papp in data set [13] came to 21 ×10⁻⁶ cm/s.
`CCCC[C@H](NC(=O)OC(C(C)C)C(C)C)C(=O)C(=O)Nc1[nH]ncc1C`: the Ratio in data set [1] was determined as 1100; in data set [6] it was 2100; in data set [8], 26; in data set [9] it was 1.7; in the data set filed under Homo sapiens, 14. The IC50 against Cathepsin K [2] turned out to be 0.47 nM; against Cathepsin K [10], 5.5 nM. Also, the metabolised in [4] was found to be 68%. The Papp in data set [13] was 37 ×10⁻⁶ cm/s.
On to `CCCC[C@H](NC(=O)OC(C(C)C)C(C)C)C(=O)C(=O)Nc1[nH]ncc1-c1ccccc1`, for which the Ratio in data set [1] turned out to be 1200; in [6], 1700; in data set [8], 25; in data set [9], 4.1; in the data set filed under Homo sapiens, 9.1. Also, the results for the 50% inhibitory concentration (IC50) at Cathepsin K [2] and against Cathepsin K [10] were 0.21 nM and 1.8 nM, respectively.
`CCCC[C@H](NC(=O)OC(C(C)C)C(C)C)C(=O)C(=O)Nc1nccs1`: at Cathepsin K [2], inhibition was half-maximal at 40 nM (IC50). Further, the Tmax in [3] was 0.167 h. The metabolised in [4] was 98%. Also, the bioavailability in data set [5] is 18%. This molecule also yielded a peak concentration (Cmax) in data set [7] of 170 ng/mL. In [11], this molecule showed an AUC of 750 ng·h/mL. In data set [12], this molecule registered a half-life of 2.17 h. The Papp in [13] was 23 ×10⁻⁶ cm/s.
For `CCCC[C@H](NC(=O)OC(C(C)C)C(C)C)C(=O)C(=O)Nc1ccnn1CC1CC1`, the Ratio in data set [1] was more than 470; in [6], more than 470; in data set [8] it was 220; in [9], 41; in the data set filed under Homo sapiens it was 63. The IC50 was 27 nM against Cathepsin K [2] and 1700 nM at Cathepsin K [10].
As to `CCCC[C@H](NC(=O)OC(C(C)C)C(C)C)C(=O)C(=O)Nc1ccnn1-c1ccncc1`, the Ratio in [1] was more than 500; in data set [6], more than 500; in data set [8], 44; in data set [9], 5.4; in the data set filed under Homo sapiens it was 19. Besides, the IC50 is 25 nM at Cathepsin K [2] and 470 nM on Cathepsin K [10].
